Laboratory results taken from ChEMBL document CHEMBL1134519, “Synthesis, nicotinic acetylcholine receptor binding, and antinociceptive properties of 2-exo-2-(2'-substituted 5'-pyridinyl)-7-azabicyclo[2.2.1]heptanes. Epibatidine analogues” (J Med Chem, 2001).

Experiments:
[1] = target: T1, Neuronal acetylcholine receptor; alpha4/beta2 (Rattus norvegicus, UniProt P09483+P12390); assay: Inhibition of [3H]-nicotine binding at the nicotinic acetylcholine receptor alpha4-beta2; type: protein-complex assay
Mus musculus [2] = species on record: Mus musculus; assay: Antinociception by tail-flick test in male ICR mice after intrathecal (i.t.) injection; type: functional
In short: (§1)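 Male ICR mice injected intrathecally, free-hand between L4 and L6 while unanesthetized. Tail-flick latency was read before treatment (control 2-4 s) and 5 min after injection, with a 10 s cutoff. The result was expressed as %MPE = [(test − control)/(10 − control)] × 100. There were 8-12 mice per dose and at least four doses, and ED50 with 95% CL came from unweighted least-squares linear regression.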

[3] = Hill slope value of the compound
Mus musculus [4] = assay: Antinociception by tail-flick test in male ICR mice after intrathecal (i.t.) injection, at 32.5 mg/kg; type: functional; in short: as §1
[5] = target: T1, Neuronal acetylcholine receptor; alpha4/beta2; assay: Inhibition of [3H]epibatidine binding at the nicotinic acetylcholine receptor alpha4-beta2 in male rat cerebral cortex; type: tissue-based
[6] = target: T1, Neuronal acetylcholine receptor; alpha4/beta2; assay: Non-specific binding in presence of 300 uM nicotine at nicotinic acetylcholine receptor alpha4-beta2 in rat cerebral cortex membranes; type: cell membranes, Membrane
[7] = target: T1, Neuronal acetylcholine receptor; alpha4/beta2; assay: Inhibition of […] binding at the nicotinic acetylcholine receptor alpha4-beta2 in male rat cerebral cortex; type: tissue-based
In short: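 Male rat cerebral cortex homogenate (3 mg wet weight) was incubated with 0.5 nM [3H]epibatidine and 10-12 test concentrations, in buffer at pH 7.4 with 1% DMSO final, for 4 h at room temperature. Nonspecific binding was defined with 300 µM (-)-nicotine. Samples were filtered on PEI-soaked GF/B and counted by scintillation. IC50 came from at least three independent experiments by nonlinear regression, and Ki by Cheng-Prusoff.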

Mus musculus [8] = assay: Antinociception by tail-flick test in male ICR mice after intrathecal (i.t.) injection at 112 mg/kg; type: functional; in short: as §1

T1 sequence (P09483 whole entry): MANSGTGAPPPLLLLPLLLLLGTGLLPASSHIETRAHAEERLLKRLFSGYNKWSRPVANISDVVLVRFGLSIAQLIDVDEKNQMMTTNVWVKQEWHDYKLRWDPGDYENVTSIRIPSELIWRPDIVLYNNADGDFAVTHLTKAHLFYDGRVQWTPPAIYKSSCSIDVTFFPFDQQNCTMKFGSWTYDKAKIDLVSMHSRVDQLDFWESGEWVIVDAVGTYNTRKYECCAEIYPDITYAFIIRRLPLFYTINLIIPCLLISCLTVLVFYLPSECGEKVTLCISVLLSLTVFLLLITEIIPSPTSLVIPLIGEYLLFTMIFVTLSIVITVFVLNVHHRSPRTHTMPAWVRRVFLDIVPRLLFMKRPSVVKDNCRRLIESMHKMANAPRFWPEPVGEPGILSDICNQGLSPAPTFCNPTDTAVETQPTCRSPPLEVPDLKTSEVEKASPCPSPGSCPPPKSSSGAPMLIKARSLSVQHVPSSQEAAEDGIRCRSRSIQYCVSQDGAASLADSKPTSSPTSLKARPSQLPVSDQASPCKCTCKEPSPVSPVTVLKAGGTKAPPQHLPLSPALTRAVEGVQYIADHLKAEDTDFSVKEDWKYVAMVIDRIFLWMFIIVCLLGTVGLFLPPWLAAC
T1 sequence (P12390 whole entry): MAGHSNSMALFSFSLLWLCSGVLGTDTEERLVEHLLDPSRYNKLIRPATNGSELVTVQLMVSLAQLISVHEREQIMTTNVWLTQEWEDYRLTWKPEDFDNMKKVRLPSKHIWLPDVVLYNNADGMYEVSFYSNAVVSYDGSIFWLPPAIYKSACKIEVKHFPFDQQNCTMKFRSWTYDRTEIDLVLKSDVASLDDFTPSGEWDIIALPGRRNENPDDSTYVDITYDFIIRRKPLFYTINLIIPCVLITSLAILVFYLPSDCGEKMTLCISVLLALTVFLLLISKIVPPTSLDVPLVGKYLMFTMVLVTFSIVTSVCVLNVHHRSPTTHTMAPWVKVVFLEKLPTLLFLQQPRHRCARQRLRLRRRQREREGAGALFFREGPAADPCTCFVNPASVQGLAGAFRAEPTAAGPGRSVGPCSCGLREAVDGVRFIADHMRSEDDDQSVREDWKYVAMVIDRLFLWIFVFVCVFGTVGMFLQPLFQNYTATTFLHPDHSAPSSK

Row | SMILES | Ki [1] [nM] | ED50 (Mus musculus [2]) [nM mouse-1] | Hill coefficient [3] | further results
1 | CN1CCCC1c1ccc(F)nc1 (stereo not drawn) | 1.03 |  |  | 
2 | CN1CCC[C@H]1c1cccnc1 [NICOTINE] |  | 74 | 0.9 | 
3 | CN1CCCC1c1ccc(Br)nc1 (stereo not drawn) | 0.45 |  |  | 
4 | CN1CCCC1c1ccc(Cl)nc1 (stereo not drawn) | 0.63 |  |  | 
5 | CN1CCCC1c1ccc(N)nc1 (stereo not drawn) | 81 |  |  | 
6 | CN1CCCC1c1ccc(O)nc1 (stereo not drawn) | 1070 |  |  | 
7 | CN(C)c1ccc(C2CC3CCC2N3)cn1 (stereo not drawn) |  |  | 1 | inhibition in vivo at 32.5 mg/kg (Mus musculus [4]): 10%
8 | Ic1ccc(C2CC3CCC2N3)cn1 (stereo not drawn) |  |  |  | Ki [5]: 0.07 nM; Ki [6]: 0.48 nM
9 | Clc1ccc([C@H]2C[C@@H]3CC[C@H]2N3)cn1 [(-)-EPIBATIDINE] |  | 0.6 |  | 
10 | c1cncc(C2CC3CCC2N3)c1 (stereo not drawn) [DESCHLOROEPIBATIDINE] |  | 0.2 | 0.8 | Ki [5]: 0.02 nM; Ki [6]: 0.031 nM
11 | Fc1ccc(C2CC3CCC2N3)cn1 (stereo not drawn) |  | 0.31 | 0.9 | 
12 | O=c1ccc(C2CC3CCC2N3)c[nH]1 (stereo not drawn) |  |  |  | Ki [7]: 107 nM
13 | Oc1ccc(C2CC3CCC2N3)cn1 (stereo not drawn) |  | 52.4 | 1 | 
14 | Nc1ccc(C2CC3CCC2N3)cn1 (stereo not drawn) |  |  | 1 | inhibition in vivo at 112 mg/kg (Mus musculus [8]): 27%; Ki [5]: 1.3 nM
15 | Brc1ccc(C2CC3CCC2N3)cn1 (stereo not drawn) |  | 0.33 | 0.9 | Ki [5]: 0.023 nM
16 | Clc1ccc([C@@H]2C[C@H]3CC[C@@H]2N3)cn1 [(+)-EPIBATIDINE] |  | 0.5 |  | 
